Laboratory results: article PMC5689172 (Biochemistry and Biophysics Reports, 2016)
Converted amounts (≈) assume the structure as drawn. Where two headings read alike, the source gives them in different places.

Tests used:
[1] = tested on: S. aureus ATCC 25923; test: Antimicrobial activity, agar dilution method; type: cell-based; details: Staphylococcus aureus, ATCC25923
Procedure, shortened: (§1)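 Test compound in DMSO, mixed with Mueller–Hinton broth, two-fold serially diluted, and incorporated into MH agar at final 0.25–256 μg/mL. Agar with 0.5% DMSO served as reagent control. Organisms were grown overnight in MH broth at 37 °C, diluted in normal saline to 0.5 McFarland (1.5×10⁸ CFU/mL), and inoculated onto plates. Plates were incubated at 37 °C for 24–48 h, then MIC was recorded.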

[2] = tested on: E. faecalis ATCC 33186; test: Antimicrobial activity, agar dilution method; type: cell-based; details: Enterococcus faecalis, ATCC33186
Procedure, shortened: as §1

[3] = tested on: M. morganii; test: Antimicrobial activity, agar dilution method; type: cell-based; details: Morganella morganii
Procedure, shortened: as §1

[4] = tested on: E. faecalis ATCC 29212; test: Antimicrobial activity, agar dilution method; type: cell-based; details: Enterococcus faecalis, ATCC29212
Procedure, shortened: as §1

[5] = tested on: L. monocytogenes; test: Antimicrobial activity, agar dilution method; type: cell-based; details: Listeria monocytogenes
Procedure, shortened: as §1

[6] = tested on: A. xylosoxidans ATCC 27061; test: Antimicrobial activity, agar dilution method; type: cell-based; details: Achromobacter xylosoxidans, ATCC27061
Procedure, shortened: as §1

[7] = tested on: C. diphtheriae NCTC 10356; test: Antimicrobial activity, agar dilution method; type: cell-based; details: Corynebacterium diphtheriae, NCTC10356
Procedure, shortened: as §1

[8] = tested on: S. Typhimurium ATCC 13311; test: Antimicrobial activity, agar dilution method; type: cell-based; details: Salmonella enterica, ATCC13311|TYPHIMURIUM
Procedure, shortened: as §1

[9] = tested on: S. epidermidis ATCC 12228; test: Antimicrobial activity, agar dilution method; type: cell-based; details: Staphylococcus epidermidis, ATCC12228
Procedure, shortened: as §1

[10] = tested on: B. cereus; test: Antimicrobial activity, agar dilution method; type: cell-based; details: Bacillus cereus
Procedure, shortened: as §1

[11] = tested on: S. putrefaciens ATCC 8071; test: Antimicrobial activity, agar dilution method; type: cell-based; details: Shewanella putrefaciens, ATCC8071
Procedure, shortened: as §1

[12] = tested on: S. Choleraesuis ATCC 10708; test: Antimicrobial activity, agar dilution method; type: cell-based; details: Salmonella enterica, ATCC10708|CHOLERAESUIS
Procedure, shortened: as §1

[13] = tested on: A. hydrophila; test: Antimicrobial activity, agar dilution method; type: cell-based; details: Aeromonas hydrophila
Procedure, shortened: as §1

[14] = Antioxidant activity, DPPH radical scavenging assay; type: biochemical; details: read-out: RSA IC50, 30 min, 517 nm
Procedure, shortened: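 Sample solution (test compound, 1 mg/mL in DMSO) was mixed with 0.1 mM DPPH in methanol and kept 30 min in the dark. Absorbance was read at 517 nm. Radical scavenging activity (%) = [1 − Abs(sample)/Abs(control)] × 100. α-Tocopherol was the positive control.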

[15] = tested on: B. subtilis ATCC 6633; test: Antimicrobial activity, agar dilution method; type: cell-based; details: Bacillus subtilis, ATCC6633
Procedure, shortened: as §1

[16] = tested on: S. aureus ATCC 29213; test: Antimicrobial activity, agar dilution method; type: cell-based; details: Staphylococcus aureus, ATCC29213
Procedure, shortened: as §1

[17] = tested on: E. coli ATCC 25922; test: Antimicrobial activity, agar dilution method; type: cell-based; details: Escherichia coli, ATCC25922
Procedure, shortened: as §1

[18] = tested on: S. Enteritidis; test: Antimicrobial activity, agar dilution method; type: cell-based; details: Salmonella enterica
Procedure, shortened: as §1

[19] = tested on: P. aeruginosa ATCC 27853; test: Antimicrobial activity, agar dilution method; type: cell-based, Pseudomonas aeruginosa
Procedure, shortened: as §1

[20] = tested on: diploid fungi and yeast; test: Antimicrobial activity, agar dilution method, summarised over the group; type: cell-based, Candida albicans; details: Saccharomyces cerevisiae, ATCC2601|ATCC90028
Procedure, shortened: as §1

[21] = tested on: S. marcescens ATCC 8100; test: Antimicrobial activity, agar dilution method; type: cell-based; details: Serratia marcescens, ATCC8100
Procedure, shortened: as §1

[22] = tested on: S. dysenteriae; test: Antimicrobial activity, agar dilution method; type: cell-based; details: Shigella dysenteriae
Procedure, shortened: as §1

[23] = tested on: K. pneumoniae ATCC 700603; test: Antimicrobial activity, agar dilution method; type: cell-based; details: Klebsiella pneumoniae, ATCC700603
Procedure, shortened: as §1

[24] = tested on: M. luteus ATCC 10240; test: Antimicrobial activity, agar dilution method; type: cell-based; details: Micrococcus luteus, ATCC10240
Procedure, shortened: as §1

[25] = tested on: C. albicans ATCC 90028; test: Antimicrobial activity, agar dilution method; type: cell-based; details: Candida albicans, ATCC90028
Procedure, shortened: as §1

[26] = tested on: S. cerevisiae ATCC 2601; test: Antimicrobial activity, agar dilution method; type: cell-based; details: Saccharomyces cerevisiae, ATCC2601
Procedure, shortened: as §1

[27] = tested on: C. freundii; test: Antimicrobial activity, agar dilution method; type: cell-based; details: Citrobacter freundii
Procedure, shortened: as §1

[28] = tested on: Gram-negative bacteria; test: Antimicrobial activity, agar dilution method, summarised over the group; type: cell-based
Procedure, shortened: as §1

[29] = tested on: P. shigelloides; test: Antimicrobial activity, agar dilution method; type: cell-based; details: Plesiomonas shigelloides
[30] = tested on: P. stutzeri ATCC 17587; test: Antimicrobial activity, agar dilution method; type: cell-based, Pseudomonas stutzeri; details: Stutzerimonas stutzeri, ATCC17587
Procedure, shortened: as §1

[31] = Cytotoxicity, MTT assay; type: cell-based; details: human, MRC-5 cells (normal embryonic lung cell line)
[32] = tested on: twenty-seven strains of microorganisms; type: cell-based; details: Saccharomyces cerevisiae
Procedure, shortened: as §1

[33] = tested on: Gram-positive bacteria; test: Antimicrobial activity, agar dilution method, summarised over the group; type: cell-based
Procedure, shortened: as §1

[34] = tested on: MRC-5 cell line; details: read-out: Cytotoxicity IC50; MRC-5 cells, MTT; cited from earlier work
[35] = read-out: SOD (superoxide dismutase) activity IC50; cited from earlier work
[36] = Pseudomonas aeruginosa, ATCC27853

Row | Structure (SMILES) | MIC [1] [µM] | MIC [2] [µM] | MIC [3] [µM] | MIC [4] [µM] | MIC [5] [µM] | MIC [6] [µM] | MIC [7] [µM] | MIC [8] [µM] | MIC [9] [µM] | MIC [10] [µM] | MIC [11] [µM] | MIC [12] [µM] | MIC [13] [µM] | IC50 [14] [µM] | MIC [15] [µM] | MIC [16] [µM] | MIC [17] [µM] | MIC [18] [µM] | MIC [19, 36] [µM] | MIC [21] [µM] | other results
1 | Nc1ccc(O)c2ncccc12 [5-amino-8HQ (8), 5-Amino-8-hydroxyquinoline] | 275 (≈ 44 µg/mL) | 1100 (≈ 176 µg/mL) | 1100 (≈ 176 µg/mL) | 1100 (≈ 176 µg/mL) | 275 (≈ 44 µg/mL) | 549 (≈ 88 µg/mL) | 1100 (≈ 176 µg/mL) | 1100 (≈ 176 µg/mL) | 275 (≈ 44 µg/mL) | 275 (≈ 44 µg/mL) | 1100 (≈ 176 µg/mL) | 1100 (≈ 176 µg/mL) | 275 (≈ 44 µg/mL) | 8.71 | 275 (≈ 44 µg/mL) | 275 (≈ 44 µg/mL) | 1100 (≈ 176 µg/mL) | 1100 (≈ 176 µg/mL) | 1100 (≈ 176 µg/mL) | 1100 (≈ 176 µg/mL) | MIC [20]: ≥ 645 µM; MIC [22]: 1100 µM (≈ 176 µg/mL); MIC [23]: 1100 µM (≈ 176 µg/mL); MIC [24]: 275 µM (≈ 44 µg/mL); MIC [25]: 1100 µM (≈ 176 µg/mL); MIC [26]: 1100 µM (≈ 176 µg/mL); MIC [27]: 1100 µM (≈ 176 µg/mL); MIC [28]: 1100 µM (≈ 176 µg/mL); MIC ([29]; P. shigelloides, agar dilution): 1100 µM (≈ 176 µg/mL); MIC [30]: 1100 µM (≈ 176 µg/mL); IC50 at 48 h [31]: 22.1 ± 1.02 µM
2 | Oc1cccc2cccnc12 [8HQ (1), 8-Hydroxyquinoline] | 6.89 (≈ 1 µg/mL) | 13.8 (≈ 2 µg/mL) | 882 (≈ 128 µg/mL) | 13.8 (≈ 2 µg/mL) | 3.44 (≈ 0.499 µg/mL) | 55.1 (≈ 8 µg/mL) | 13.8 (≈ 2 µg/mL) | 220 (≈ 32 µg/mL) | 6.89 (≈ 1 µg/mL) | 13.8 (≈ 2 µg/mL) | 220 (≈ 32 µg/mL) | 882 (≈ 128 µg/mL) | 110 (≈ 16 µg/mL) | 615 | 6.89 (≈ 1 µg/mL) | 6.89 (≈ 1 µg/mL) | 220 (≈ 32 µg/mL) | 882 (≈ 128 µg/mL) | > 1760 | 220 (≈ 32 µg/mL) | MIC ([19]; P. aeruginosa ATCC 27853, agar dilution): >1763.57 µM; MIC [22]: 220 µM (≈ 32 µg/mL); MIC [32]: 3.44 to 13.8 µM (≈ 0.499 to 2 µg/mL); MIC [33]: 3.44 to 13.8 µM (≈ 0.499 to 2 µg/mL); IC50 [34]: 6.27 µM; MIC [23]: 882 µM (≈ 128 µg/mL); MIC [24]: 13.8 µM (≈ 2 µg/mL); MIC [25]: 13.8 µM (≈ 2 µg/mL); MIC [26]: 13.8 µM (≈ 2 µg/mL); MIC [27]: 220 µM (≈ 32 µg/mL); MIC [28]: 110 to 882 µM (≈ 16 to 128 µg/mL); MIC [28, 36]: 13.8 to 882 µM (≈ 2 to 128 µg/mL); MIC [29]: 13.8 µM (≈ 2 µg/mL); IC50 [35]: 91.8 µM; MIC [30]: 220 µM (≈ 32 µg/mL)
3 | Oc1c(I)cc(Cl)c2cccnc12 [CQ (6), clioquinol] | 26.2 (≈ 8 µg/mL) | 26.2 (≈ 8 µg/mL) | 838 (≈ 256 µg/mL) | 26.2 (≈ 8 µg/mL) | 26.2 (≈ 8 µg/mL) | 26.2 (≈ 8 µg/mL) | 26.2 (≈ 8 µg/mL) | 838 (≈ 256 µg/mL) | 26.2 (≈ 8 µg/mL) | 26.2 (≈ 8 µg/mL) | 26.2 (≈ 8 µg/mL) | > 838 | 26.2 (≈ 8 µg/mL) | 366 | 26.2 (≈ 8 µg/mL) | 26.2 (≈ 8 µg/mL) | 26.2 (≈ 8 µg/mL) | 105 (≈ 32 µg/mL) | > 838 | 26.2 (≈ 8 µg/mL) | MIC [22]: 838 µM (≈ 256 µg/mL); MIC [33]: 26.2 µM (≈ 8 µg/mL); MIC [23]: > 838 µM; MIC [24]: 26.2 µM (≈ 8 µg/mL); MIC [25]: 26.2 µM (≈ 8 µg/mL); MIC [26]: 26.2 µM (≈ 8 µg/mL); MIC [27]: 419 µM (≈ 128 µg/mL); MIC ([29]; P. shigelloides, agar dilution): 26.2 µM (≈ 8 µg/mL); MIC [30]: 105 µM (≈ 32 µg/mL); IC50 at 48 h [31]: 76.17 ± 0.23 µM
4 | Oc1ccc(Cl)c2cccnc12 [Cloxyquin (3), cloxyquin] | 89.1 (≈ 16 µg/mL) | 89.1 (≈ 16 µg/mL) | 178 (≈ 32 µg/mL) | 89.1 (≈ 16 µg/mL) | 5.57 (≈ 1 µg/mL) | 89.1 (≈ 16 µg/mL) | 22.3 (≈ 4 µg/mL) | 178 (≈ 32 µg/mL) | 22.3 (≈ 4 µg/mL) | 44.5 (≈ 8 µg/mL) | 178 (≈ 32 µg/mL) | 713 (≈ 128 µg/mL) | 44.5 (≈ 8 µg/mL) | 1050 | 22.3 (≈ 4 µg/mL) | 89.1 (≈ 16 µg/mL) | 89.1 (≈ 16 µg/mL) | 178 (≈ 32 µg/mL) | > 1430 | 89.1 (≈ 16 µg/mL) | MIC [22]: 178 µM (≈ 32 µg/mL); MIC [33]: 5.57 to 89.1 µM (≈ 1 to 16 µg/mL); MIC [23]: 713 µM (≈ 128 µg/mL); MIC [24]: 22.3 µM (≈ 4 µg/mL); MIC [25]: 178 µM (≈ 32 µg/mL); MIC [26]: 89.1 µM (≈ 16 µg/mL); MIC [27]: 178 µM (≈ 32 µg/mL); MIC ([29]; P. shigelloides, agar dilution): 11.1 µM (≈ 2 µg/mL); MIC [30]: 178 µM (≈ 32 µg/mL); IC50 at 48 h [31]: 81.7 ± 0.96 µM
